Measured values taken from ChEMBL document CHEMBL1833929, “Design, synthesis and anticancer activity of novel dihydrobenzofuro[4,5-b][1,8]naphthyridin-6-one derivatives” (Bioorg Med Chem Lett, 2011).

Tests used:
[1] = Cell cycle arrest in human MCF7/ADR cells assessed as accumulation at S phase at 0.1 uM after 48 hrs using propidium iodide staining by flow cytometry (reference value: 15.34 +/- 0.98 %); format: functional, cell-based; settings: NCI/ADR-RES
In short: (§1)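 MCF-7/ADR cells exposed to test agent for 48 h, collected, washed and suspended in cold PBS. Fixed in chilled 75% methanol, then stained with PI solution (100 µg/mL RNase, 10 µg/mL PI in PBS). Phase distribution (G1, S, G2/M) determined by flow cytometry. Mean ± SEM of three independent experiments; one-way ANOVA with Newman–Keuls post hoc test, p<0.05.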

[2] = Cell cycle arrest in human MCF7/ADR cells assessed as accumulation at G1 phase at 0.05 uM after 48 hrs using propidium iodide staining by flow cytometry (reference value: 62.15 +/- 3.14 %); format: functional, cell-based; settings: NCI/ADR-RES; in short: as §1
MCF7 [3] = assay: Cytotoxicity against estrogen receptor-positive human MCF7 cells after 48 hrs by MTT assay; format: functional, cell-based; settings: MCF7, 48 h
In short: (§2)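 Cells kept in RPMI-1640 with 10% heat-inactivated FBS, 1.25 mM HEPES and 1% penicillin/streptomycin. Seeded at 2×10^3 cells/well and grown 48 h, then treated with a range of concentrations for 24 or 48 h. MTT (5 mg/mL) added for 4 h at 37 °C, formazan dissolved in DMSO, absorbance read at 540 nm. Triplicate. IC50 from log concentration vs % viability loss; doxorubicin reference.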

PC-3 [4] = assay: Cytotoxicity against androgen receptor-negative human PC3 cells after 48 hrs by MTT assay; format: functional, cell-based; settings: PC-3, 48 h; in short: as §2
DU-145 [5] = assay: Cytotoxicity against human DU145 cells after 24 hrs by MTT assay; format: functional, cell-based; settings: DU-145, 24 h; in short: as §2
LNCaP [6] = assay: Cytotoxicity against androgen receptor-positive human LNCAP cells after 24 hrs by MTT assay; format: functional, cell-based; in short: as §2
[7] = Cytotoxicity against human MCF7/ADR cells after 48 hrs by MTT assay; format: functional, cell-based; settings: NCI/ADR-RES; in short: as §2
[8] = Cell cycle arrest in human MCF7/ADR cells assessed as accumulation at G2/M phase at 0.1 uM after 48 hrs using propidium iodide staining by flow cytometry (reference value: 22.51 +/- 1.5 %); format: functional, cell-based; settings: NCI/ADR-RES; in short: as §1
[9] = Cytotoxicity against human MCF7/ADR cells after 24 hrs by MTT assay; format: functional, cell-based; settings: NCI/ADR-RES; in short: as §2
[10] = Cell cycle arrest in human MCF7/ADR cells assessed as accumulation at G1 phase at 0.1 uM after 48 hrs using propidium iodide staining by flow cytometry (reference value: 62.15 +/- 3.14 %); format: functional, cell-based; settings: NCI/ADR-RES; in short: as §1
PC-3 [11] = assay: Cytotoxicity against androgen receptor-negative human PC3 cells after 24 hrs by MTT assay; format: functional, cell-based; settings: PC-3, 24 h; in short: as §2
[12] = Cell cycle arrest in human MCF7/ADR cells assessed as accumulation at G1 phase at 0.2 uM after 48 hrs using propidium iodide staining by flow cytometry (reference value: 62.15 +/- 3.14 %); format: functional, cell-based; settings: NCI/ADR-RES; in short: as §1
[13] = Cell cycle arrest in human MCF7/ADR cells assessed as accumulation at S phase at 0.05 uM after 48 hrs using propidium iodide staining by flow cytometry (reference value: 15.34 +/- 0.98 %); format: functional, cell-based; settings: NCI/ADR-RES; in short: as §1
[14] = Cell cycle arrest in human MCF7/ADR cells assessed as accumulation at G2/M phase at 0.05 uM after 48 hrs using propidium iodide staining by flow cytometry (reference value: 22.51 +/- 1.5 %); format: functional, cell-based; settings: NCI/ADR-RES; in short: as §1
[15] = Cell cycle arrest in human MCF7/ADR cells assessed as accumulation at S phase at 0.2 uM after 48 hrs using propidium iodide staining by flow cytometry (reference value: 15.34 +/- 0.98 %); format: functional, cell-based; settings: NCI/ADR-RES; in short: as §1
LNCaP [16] = assay: Cytotoxicity against androgen receptor-positive human LNCAP cells after 48 hrs by MTT assay; format: functional, cell-based; in short: as §2
MCF7 [17] = assay: Cytotoxicity against estrogen receptor-positive human MCF7 cells after 24 hrs by MTT assay; format: functional, cell-based; settings: MCF7, 24 h; in short: as §2
DU-145 [18] = assay: Cytotoxicity against human DU145 cells after 48 hrs by MTT assay; format: functional, cell-based; settings: DU-145, 48 h; in short: as §2
[19] = Cell cycle arrest in human MCF7/ADR cells assessed as accumulation at G2/M phase at 0.2 uM after 48 hrs using propidium iodide staining by flow cytometry (reference value: 22.51 +/- 1.5 %); format: functional, cell-based; settings: NCI/ADR-RES; in short: as §1
NCI/ADR-RES = assay: Ratio of IC50 for androgen receptor-negative human PC3 cells to IC50 for human MCF7/ADR cells; format: functional
DU-145 [20] = assay: Ratio of IC50 for androgen receptor-negative human PC3 cells to IC50 for human DU145 cells; format: functional
MCF7 [21] = assay: Ratio of IC50 for androgen receptor-negative human PC3 cells to IC50 for estrogen receptor-positive human MCF7 cells; format: functional
MCF7 [22] = assay: Ratio of doxorubicin IC50 to compound IC50 for estrogen receptor-positive human MCF7 cells after 48 hrs by MTT assay; format: functional
LNCaP [23] = assay: Ratio of IC50 for androgen receptor-negative human PC3 cells to IC50 for androgen receptor-positive human LNCAP cells; format: functional
[24] = Cell cycle arrest in human MCF7/ADR cells assessed as accumulation at G1 phase at 5 uM after 48 hrs using propidium iodide staining by flow cytometry (reference value: 62.15 +/- 3.14 %); format: functional, cell-based; settings: NCI/ADR-RES; in short: as §1
[25] = Cell cycle arrest in human MCF7/ADR cells assessed as accumulation at S phase at 5 uM after 48 hrs using propidium iodide staining by flow cytometry (reference value: 15.34 +/- 0.98 %); format: functional, cell-based; settings: NCI/ADR-RES; in short: as §1
[26] = Cell cycle arrest in human MCF7/ADR cells assessed as accumulation at G2/M phase at 5 uM after 48 hrs using propidium iodide staining by flow cytometry (reference value: 22.51 +/- 1.5 %); format: functional, cell-based; settings: NCI/ADR-RES; in short: as §1

| Compound | Activity [1] [%] | Activity [2] [%] | IC50 (MCF7 [3]) [µM] | IC50 (PC-3 [4]) [µM] | IC50 (DU-145 [5]) [µM] | IC50 (LNCaP [6]) [µM] | IC50 [7] [µM] | Activity [8] [%] | IC50 [9] [µM] | Activity [10] [%] | IC50 (PC-3 [11]) [µM] | Activity [12] [%] | Activity [13] [%] | Activity [14] [%] | Activity [15] [%] | IC50 (LNCaP [16]) [µM] | IC50 (MCF7 [17]) [µM] | IC50 (DU-145 [18]) [µM] | Activity [19] [%] | further results |
| --- | --- | --- | --- | --- | --- | --- | --- | --- | --- | --- | --- | --- | --- | --- | --- | --- | --- | --- | --- | --- |
| COc1cc2c(c3c1c(=O)c1cccnc1n3C)C[C@H]([C@@]1(C)CO1)O2 (racemic) | 8.97 | 63.5 | 0.26 | 0.3 | 0.55 | 0.48 | 0.15 | 33.7 | 0.49 | 57.4 | 0.56 | 51.2 | 12.4 | 24.1 | 7.68 | 0.14 | 0.66 | 0.15 | 41.1 | – |
| COc1cc2c(c3c1c(=O)c1cccnc1n3C)C[C@H]([C@]1(C)CO1)O2 (racemic) | 13.6 | 68.4 | 1.02 | 2.15 | 2.36 | 2.48 | 0.92 | 21.8 | 2.21 | 64.6 | 4.67 | 55.2 | 11.2 | 20.5 | 16.6 | 0.86 | 1.84 | 0.84 | 28.3 | Ratio IC50 (NCI/ADR-RES): 2; Ratio IC50 (DU-145 [20]): 2; Ratio IC50 (MCF7 [21]): 2; Ratio IC50 (MCF7 [22]): 1.5; Ratio IC50 (LNCaP [23]): 2 |
| COc1cccc2c1C(=O)c1c(O)c3c(c(O)c1C2=O)C[C@@](O)(C(=O)CO)C[C@@H]3O[C@H]1C[C@H](N)[C@H](O)[C@H](C)O1 [DOXORUBICIN] | – | – | – | 1.22 | 6.24 | 7.42 | 13.6 | – | > 20 | – | 4.1 | – | – | – | – | 1.66 | – | 0.58 | – | Activity [24]: 53.3%; Activity [25]: 21.9%; Activity [26]: 24.6% |
